Here are results for two molecules from paper PMC9257424 (The Journal of Biological Chemistry, 2022).

For assay [1], the target named is Leeuwenhoekiella blandensis MED217 dGTPase (SAMHD1 homolog), wild type, residues 3 to 442 (Leeuwenhoekiella blandensis MED217). In words: crystal structure.
The target is the same in assay [2]. In words: cryo-EM structure.
For assay [3], the target named is T1, L. blandensis dGTPase R28A (Leeuwenhoekiella blandensis, UniProt A3XHN1, R28A).
T1 sequence (A3XHN1 3-442 R28A): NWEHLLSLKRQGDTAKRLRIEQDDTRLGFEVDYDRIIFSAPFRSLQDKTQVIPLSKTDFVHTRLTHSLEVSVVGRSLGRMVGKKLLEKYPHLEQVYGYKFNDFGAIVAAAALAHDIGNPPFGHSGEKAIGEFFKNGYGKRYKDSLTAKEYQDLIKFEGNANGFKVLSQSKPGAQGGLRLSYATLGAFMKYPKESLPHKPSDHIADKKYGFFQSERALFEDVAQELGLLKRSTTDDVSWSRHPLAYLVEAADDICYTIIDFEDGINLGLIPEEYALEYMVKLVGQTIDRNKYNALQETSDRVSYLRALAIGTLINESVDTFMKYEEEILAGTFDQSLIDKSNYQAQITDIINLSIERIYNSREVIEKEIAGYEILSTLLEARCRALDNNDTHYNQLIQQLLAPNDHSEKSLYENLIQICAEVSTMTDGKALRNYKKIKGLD
Description: Enzyme-coupled dGTPase activity assay, R28A mutant. It counts as biochemical. The conditions noted are these: dATP titration at 1 mM dGTP. In a few lines: (§1)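 Variants of residues 3–442 were made by site-directed mutagenesis, expressed in E. coli BL21(DE3), and purified by Ni–NTA and size exclusion. dATP was serially diluted into buffer containing 1 mM dGTP (100 mM Tris pH 8, 5 mM MgCl2, 125 μM MnCl2, 5 mM phosphate). Reactions started with 1:1 addition of a 2× mix (~120 nM monomer, PNP, XOD). A297 was read at 25 °C, converted to v0/[E]t, and kcat,app versus dATP was Hill-fitted for K1/2.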

Assay [4] has as its target T2, L. blandensis dGTPase (WT) (Leeuwenhoekiella blandensis, UniProt A3XHN1).
T2 sequence (A3XHN1 3-442): T1 sequence (A3XHN1 3-442 R28A)
Description: Enzyme-coupled dGTPase activity assay, WT enzyme. In kind it is biochemical.

Assay [5] deals with T3, L. blandensis dGTPase V74Q (Leeuwenhoekiella blandensis, UniProt A3XHN1, V74Q).
T3 sequence (A3XHN1 3-442 V74Q): T1 sequence (A3XHN1 3-442 R28A)
Description: Enzyme-coupled dGTPase activity assay, V74Q mutant. In kind it is biochemical. In a few lines: as §1

The target of assay [6] is T2, L. blandensis dGTPase (WT). In words: HPLC dGTPase activity assay, WT enzyme. In kind it is biochemical. The following applies: mixture of eight standard dNTPs and NTPs, 1 mM each, 1 h.
The test system of assay [7] is L. blandensis dGTPase R37A. Description: Enzyme-coupled dGTPase activity assay, R37A mutant. In kind it is biochemical, Leeuwenhoekiella blandensis. The following applies: dATP titration at 1 mM dGTP. In a few lines: as §1
Assay [8] has as its target T4, L. blandensis dGTPase F40N (Leeuwenhoekiella blandensis, UniProt A3XHN1, F40N).
T4 sequence (A3XHN1 3-442 F40N): T1 sequence (A3XHN1 3-442 R28A)
In words: Enzyme-coupled dGTPase activity assay, F40N mutant. In kind it is biochemical. The conditions noted are these: dATP titration at 1 mM dGTP. In a few lines: as §1

“Also recorded” adds a separate entry of the source.

On to “Leeuwenhoekiella blandensis MED217 dGTPase (SAMHD1 homolog), wild type, residues 3 to 442 (enzyme)”, for which the stoichiometry N in assay [1] and in assay [2] was 6 in each case.
On to `Nc1ncnc2c1ncn2[C@H]1C[C@H](O)[C@@H](COP(=O)(O)OP(=O)(O)OP(=O)(O)O)O1` [dATP], for which the figures for the “activation by dATP” value in assay [3], in assay [7] and in assay [8] were “eliminate activation by dATP; also recorded: not activated by dATP”, “eliminate activation by dATP; also recorded: not activated by dATP” and “eliminated allosteric activation by dATP”, respectively. Further, the EC50 in assay [4] turned out to be 36 ± 3 µM; in assay [5], 180 ± 16 µM. For the same molecule, the “increase of dGTPase kcat by dATP” value in assay [4] (WT, 500 µM dATP versus dGTP-only) is listed as approximately 50%. Besides, the “fold activation of turnover rate by dATP” value in assay [4] (WT, calculated with n^H = 2, dGTP concentration at saturation) is approximately 1.6 fold; in assay [4] (WT, calculated with n^H = 2, dGTP less than ~160 µM) it was “more than threefold”. Further, in assay [4] (WT, dATP titration at 1 mM dGTP), the “n^H (Hill coefficient) of activation by dATP” value amounted to 1.3 ± 0.1. The hydrolysis as substrate result in assay [6] is “not used as a substrate”.

A word on the stoichiometry N: it is a count of units in the complex or per binding partner. Usually EC50 stands for the concentration giving half of the maximal effect. Low readings indicate greater potency, high ones weaker potency.
